# Results gathered from unrelated publications.
# Matrix: Caco-2
SMILES,concentration,time,Papp B→A [×10⁻⁶ cm/s]
CC(C)c1nc(N(C)S(C)(=O)=O)nc(-c2ccc(F)cc2)c1/C=C/[C@@H](O)C[C@@H](O)CC(=O)O,5 µM,2 h,14.6
CC(C)NCC(O)COc1cccc2ccccc12 (centres unmarked),10 µM,2 h,20
C[C@@H]1O[C@@H](OC[C@H]2O[C@@H](Oc3c(-c4ccc(OCCO)c(OCCO)c4)oc4cc(OCCO)cc(O)c4c3=O)[C@H](O)[C@@H](O)[C@@H]2O)[C@H](O)[C@H](O)[C@H]1O,100 µg/mL,2 h,2.67
CCCCCOC(=O)Nc1nc(=O)n([C@@H]2O[C@H](C)[C@@H](O)[C@H]2O)cc1F,,4 h,14.3
COc1ccc([C@@H]2CC(=O)c3c(O)cc(O)cc3O2)cc1O,100 µg/mL,2 h,21.4
C[C@H]1O[C@@H](O[C@H]2[C@@H](O)C[C@H](O[C@H]3[C@@H](O)C[C@H](O[C@H]4CC[C@@]5(C)[C@H](CC[C@@H]6[C@@H]5C[C@@H](O)[C@]5(C)[C@@H](C7=CC(=O)OC7)CC[C@]65O)C4)O[C@@H]3C)O[C@@H]2C)C[C@H](O)[C@@H]1O,5 µM,2 h,17.9
N#Cc1ccc(C[C@H](Nc2nnc(-c3ccc(F)cc3)o2)C(=O)N2CCc3ccccc32)cc1,100 µM,2 h,237
O=C(CCc1ccc(O)cc1)c1c(O)cc(O)cc1O[C@@H]1O[C@H](CO)[C@@H](O)[C@H](O)[C@H]1O,100 µg/mL,2 h,5.39
COc1cc(NC(=O)Cn2cc(Cl)c3cc(F)c(-c4cnn(C)c4)cc32)cc(OC)c1OC,,,1.51
N#Cc1ccc(C[C@H](NC(=O)Nc2ccc(F)cc2)C(=O)N2CCc3ccccc32)cc1,100 µM,2 h,218
Cc1cc(C)c(CNC(=O)c2cc(Cl)c3c(c2C)O[C@@](C)([C@H]2CC[C@H](N(C)C)CC2)O3)c(=O)[nH]1,100 µM,,16.3
C[C@@H]1O[C@@H](O[C@H]2[C@H](Oc3cc(O)c4c(c3)O[C@H](c3ccc(O)cc3)CC4=O)O[C@H](CO)[C@@H](O)[C@@H]2O)[C@H](O)[C@H](O)[C@H]1O,100 µg/mL,2 h,8.02
N#Cc1ccc(C[C@H](Nc2nnc(-c3ccc(F)cc3)s2)C(=O)N2CCc3ccccc32)cc1,100 µM,2 h,314
N#C[C@@]1(c2ccc3c(N)ncnn23)O[C@H](CO)[C@@H](O)[C@H]1O,10 µM,2 h,25.4
